# Screens from PubChem BioAssay.
# Rows were chosen to be rich in hits. Some 1.4% of all compounds tested hit in one or more screens of this group.
# HKDC1 inhibitor: inhibitors of human hexokinase HKDC1; Q2TB90; recombinant HKDC1, G6PDH/diaphorase resazurin coupled fluorescence; inhibition, % at 20 µM; actives 0.16% (n = 340,000); AID 493160;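 active means inhibition above about 35% when tested at 20 µM, limit read from the data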;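 further: plate controls were DMSO wells with enzyme for no effect and DMSO wells lacking enzyme for full effect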
#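 Test system: Recombinant HKDC1 (HK5) hexokinase enzyme, produced in-house | Input: HKDC1 at 5 µg/mL | Buffer or medium: Tris pH 8.0 buffer with MgCl2, Tween-20, BSA, BME | Schedule: 90 min reaction incubation at room temperature, dark | Technique: Resazurin-to-resorufin fluorescence via G6PDH and diaphorase coupling, 525/613 nm | Controls: DMSO wells with and without enzyme mix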
# Diaphorase inh: inhibits diaphorase or chemically oxidizes, flagging diaphorase assay artifacts; diaphorase resazurin-to-resorufin fluorescence, NADH, 16 min; bacterial (C. kluyveri) enzyme, not human; inhibition, % at 20 µM; actives 0.69% (n = 190,000);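 active means primary screen inhibition at 20 µM above a set limit, cut at about 50% in these data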;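 further: plate controls were DMSO with full reaction for no effect and wells lacking NADH for full effect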
#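 System: Diaphorase enzyme from Clostridium kluyveri | Amount: Enzyme working solution with 0.14 U/mL diaphorase | Benchmarks: No-NADH positive control and DMSO neutral control | Signal: Fluorescence of resorufin formed from resazurin, Ex 544/Em 590 nm | Schedule: 16-min room-temperature incubation before reading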
# Diaph act CS: counter-screen for diaphorase-based assays: diaphorase activators and chemical reducers; Diaphorase/resazurin coupled assay, resorufin fluorescence, 16 min; stronger effect = higher value; 1 = vehicle wells, 0 = NADH-free wells; activation factor at 20 µM; actives 0.005% (n = 190,000); AID 1229;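 active means diaphorase activity raised at least twofold by the compound at 20 µM; inactive means activation factor below 2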
#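 Assay system: Purified diaphorase enzyme from Clostridium kluyveri | Amount: Enzyme 0.07 U/mL final | Dosing: Compound 20 µM once, DMSO 1% | Timing: 16 min reaction at room temperature | Detection: Fluorescence, excitation 544 nm and emission 590 nm | Evaluation: Higher resorufin formation from activation or reduction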
# ATG4B inhibitor: inhibitors of human ATG4B cysteine protease | Q9Y4P1 | ATG4B cleavage of LC3-PLA2, NBD-HPC fluorescence, 1 h | inhibition, % at 8.33 µM | actives 0.51% (n = 340,000) | AID 504462; in the data active means inhibition above about 40%
# Target sequence (Q9Y4P1 whole entry, looked up): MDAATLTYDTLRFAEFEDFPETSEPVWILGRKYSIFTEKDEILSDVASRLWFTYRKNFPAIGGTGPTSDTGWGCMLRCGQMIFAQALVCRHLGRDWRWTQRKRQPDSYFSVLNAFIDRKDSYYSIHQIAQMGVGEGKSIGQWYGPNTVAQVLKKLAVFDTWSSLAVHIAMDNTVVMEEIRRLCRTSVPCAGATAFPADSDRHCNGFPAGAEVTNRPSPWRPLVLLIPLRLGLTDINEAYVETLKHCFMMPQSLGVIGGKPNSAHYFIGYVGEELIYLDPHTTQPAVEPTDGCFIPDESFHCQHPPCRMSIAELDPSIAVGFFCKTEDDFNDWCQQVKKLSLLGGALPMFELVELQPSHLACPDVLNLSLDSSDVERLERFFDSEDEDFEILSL
# CTSL1 counter: blocks F. hepatica cathepsin L1 in PFM18AAP counter-screen | recombinant F. hepatica cathepsin L1, Z-Leu-Arg-MCA fluorescence | inhibition, % at 5.96 µM | actives 0.49% (n = 300,000);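 active means inhibition above the mean of all tested compounds plus 3 SD, set per screening campaign, cut at about 17% in these data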;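 further: 0% = plate median of test compound wells and 100% = 1 µM Z-Phe-Ala-diazomethylketone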
# HKDC1 act conf: HKDC1 (human) activation, single-dose confirmed; actives 14% (n = 740); inhibition, % at 20 µM; recombinant HKDC1, G6PDH/diaphorase resazurin fluorescence; stronger effect = lower value; shares compounds with HKDC1 inhibitor; AID 504708;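 active means inhibition at or below a set negative limit, negative inhibition meaning the enzyme was activated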
# * marks the source's active call; other numbers are inactive results; x = not tested or not shown.
SMILES,HKDC1 inhibitor,Diaphorase inh,Diaph act CS,ATG4B inhibitor,CTSL1 counter,HKDC1 act conf
[O-]/C(=C(\C(=S)Nc1cccc2ccccc12)[n+]1ccccc1)c1ccc(Cl)s1,7.4,47.7,0.5,-6.3,1.1,x
O=C(c1ccccc1)c1n[nH]c(-c2ccccc2)cc1=O,-42.2,6.4,0.9,2.0,0.9,16.3
CCn1c(COc2ccc(Cl)cc2)nnc1SCc1ccc(C#N)cc1,-1.7,25.1,0.7,-13.9,0.6,x
C[C@@H](NC(=O)c1nc[nH]c1C(=O)NCC(=O)OCc1ccccc1)c1ccccc1,-0.7,x,x,-7.4,4.6,x
CCOC(=O)CNC1CC(=O)N(c2ccc(Br)cc2)C1=O (stereo not given),1.0,x,x,-4.9,1.7,x
CCCCN1C(=O)N(CCc2ccc(F)cc2)S(=O)(=O)c2cc(C(F)(F)F)ccc21,0.1,x,x,-2.4,x,x
Oc1ccc(/C=N/Nc2ncc(Br)cn2)c(O)c1,39.0*,34.6,0.7,1.0,3.4,44.6
Cc1cc(C(=O)CCl)c(C)n1CCc1ccc(Cl)cc1,39.1*,13.8,0.9,7.9,21.2*,9.8
COCCOc1ccc(C(F)(F)F)cc1NC(=O)CN1C(=O)NC2(CCCc3ccccc32)C1=O (stereo not given),7.6,x,x,-0.2,x,x
C=C1C(=O)C23CCC4C(C)(C(=O)OC)CCCC4(C)C2CCC1(O)C3 (stereo not given),9.6,x,x,-6.4,x,x
CCC(=Cc1ccccc1O)c1ccncc1,-0.3,x,x,-2.8,x,x
COC(=O)c1ccc(CCc2cc(O)ccc2O)cc1,26.5,x,x,-7.0,x,x
CCCCC(=O)NC(c1ccc(N(CC)CC)cc1)c1ccc2cccnc2c1O (stereo not given),-46.3,x,x,8.7,-3.4,-59.3*
C=CCn1c(SCC(=O)Nc2sc3c(c2C#N)CCC(C)C3)nc2cc(C(=O)O)ccc2c1=O (stereo not given),39.0*,x,x,-0.1,x,32.7
Oc1cc(CNC2CCCCC2)c(O)cc1CNC1CCCCC1,33.6,x,x,0.6,x,32.5
Cc1ccsc1C(=O)OCC(=O)N1CC(C)CC(C)C1 (stereo not given),-4.3,x,x,4.0,x,x
CCN(CC(=O)N1CCOCC1)S(=O)(=O)c1ccc2ccccc2c1,-0.4,x,x,-2.7,x,x
CCC(C)(C)NC(=O)C1CCC(CNS(=O)(=O)c2cccc3nsnc23)CC1 (stereo not given),51.3*,x,x,-2.4,0.9,-11.5
CN(C)c1ccc(Cc2cc3c(O)ccc(O)c3cc(Cc3ccc(N(C)C)cc3)c2=O)cc1,60.4*,x,x,30.6,x,44.7
O=C(CCCCl)Nc1c2c(nn1-c1ccccc1)CSC2,-2.8,x,x,-0.9,-5.7,x
N=C1/C(=C\c2coc3ccccc3c2=O)C(=O)N=C2SC(c3ccncc3)=NN12,44.9*,x,x,10.7,4.7,32.1
Cc1ccc(NC2=CC(=O)C(=O)c3ccccc32)c(C)c1,17.8,x,x,13.9,x,x
NC1=CC(=O)C(=O)c2ccccc21,49.4*,x,x,-12.1,x,48.7
C=CCc1cc(C=Nc2ccc(N3CCOCC3)cc2)cc(OCC)c1O,5.0,x,x,8.9,x,x
O=[N+]([O-])c1ccc(NN=Cc2ccc(O)cc2O)nc1,37.1*,x,x,0.2,x,50.8
SMILES,HKDC1 inhibitor,Diaphorase inh,Diaph act CS,ATG4B inhibitor,CTSL1 counter,HKDC1 act conf
O=C(Nc1ccc(S(=O)(=O)Nc2ncccn2)cc1)c1ccc2ncsc2c1,33.9,x,x,0.3,-2.4,33.1
Cc1ccc(Nc2nc(-c3ccc(F)cc3)cs2)nc1,-5.6,x,x,-1.5,x,x
O=C1C(Cl)=C(N2CCN(c3ccccc3[N+](=O)[O-])CC2)C(=O)c2ccccc21,40.0*,39.6,0.6,8.9,8.6,-9.4
O=S(=O)(CCSc1nc2ccccc2s1)c1nc2ccccc2s1,39.0*,13.0,0.9,1.1,5.2,-0.1
CC(C)(C)OC(=O)N[C@@H](COCc1ccccc1)C(=O)N[C@@H](CO)[C@H](O)[C@@H]1C[C@@H]1C(=O)NC1CC1,-2.6,x,x,5.2,-2.8,x
CCOc1ccc(N)c(SSc2cc(OCC)ccc2N)c1,-41.9,x,x,-11.8,-1.5,-26.5
CC[n+]1c(/C=C2\Sc3ccccc3N2C)ccc2cccc(C)c21,-40.2,-57.2,1.6,16.2,x,-37.8*
Cc1cc(C(=O)NC2CCCN(Cc3ccc(Cl)cc3)C2)c(C)o1 (stereo not given),1.1,x,x,11.3,-4.3,x
Cc1ccc(CN(C)C(=O)c2ccccc2NC(=O)c2ccccc2)o1,-0.9,x,x,0.8,x,x
CCOC(=O)CNc1nc(Cl)nc(N2CCCCC2)n1,1.5,x,x,-3.5,0.6,x
O=C(O)c1ccc2c(=O)n(-c3ccccc3)c(=S)[nH]c2c1,84.2*,x,x,4.7,4.8,-2.4
CCOC(=O)Cn1c2ccc(F)cc2c2nc(C)sc21,-62.2,15.2,0.8,-4.3,-1.4,-36.6*
O=C(O)c1ccc(NC2=C(Cl)C(=O)c3ccccc3C2=O)cc1,-131.3,x,x,-1.8,11.7,-94.3*
O=c1oc2cc(Oc3c([N+](=O)[O-])cc(C(F)(F)F)cc3[N+](=O)[O-])ccc2c2c1CCCC2,40.1*,19.2,0.8,4.6,7.2,2.8
COc1ccc(NC(=O)CC(c2ccco2)C(C)C)cc1 (stereo not given),-5.5,x,x,3.2,8.4,x
COc1ccc(NC(=O)c2cccc(S(=O)(=O)N3CCCCCC3)c2)cc1,5.3,x,x,-0.5,-10.7,x
Cc1ccc2oc(=O)c3cnn(CC(=O)N4CCc5ccccc5C4)c3c2c1,-39.9,31.0,0.7,4.8,-1.5,-50.8*
CCN1/C(=C/c2ccc3cc(C)ccc3[n+]2CC)Sc2ccccc21,-27.3,-27.0,1.3,14.7,5.4,x
CCN(CC)Cc1cc(O)c(CN(CC)CC)cc1O,47.2*,53.1*,0.5,-6.0,x,41.2
Oc1ccc(C23CCCC2C2(CCCC2)c2ccc(O)cc2O3)c(O)c1 (stereo not given),3.2,x,x,-5.3,x,x
CC(CC(=O)NC1CCCCC1)S(=O)(=O)c1ccc2c(c1)NC(=O)CO2 (stereo not given),6.7,x,x,-3.6,4.3,x
CCn1c(=O)c(C(=O)NNC(=O)c2ccccc2)c(O)c2ccccc21,-2.9,x,x,0.6,1.2,x
CCC(c1ccccc1)C(CC)c1cc(O)c(O)c(O)c1 (stereo not given),42.4*,x,x,9.2,x,35.8
C[C@H](NS(=O)(=O)c1ccc2c(c1)OCCCO2)C(=O)N1CCN(Cc2ccc(C#N)cc2)CC1,-4.5,x,x,-0.9,x,x
Cc1cc(C)n2nc(SCc3nnc(SCc4ccccc4Cl)s3)nc2n1,40.8*,58.1*,0.4,10.7,2.4,43.0
SMILES,HKDC1 inhibitor,Diaphorase inh,Diaph act CS,ATG4B inhibitor,CTSL1 counter,HKDC1 act conf
O=C(c1c[nH]c(C(=O)C(Cl)(Cl)Cl)c1)c1c(F)cccc1F,37.5*,x,x,-2.4,4.5,14.0
CC1C/C(=C/c2ccncc2)C(=O)/C(=C/c2ccncc2)C1 (stereo not given),43.5*,6.8,0.9,7.9,3.3,-4.5
O=C(c1c[nH]c(C(=O)C(Cl)(Cl)Cl)c1)c1ccccc1F,37.4*,x,x,-9.2,-2.7,0.6
COC(=O)c1ccc(OC(=O)C2CSC3(C)CCC(=O)N23)cc1 (stereo not given),-9.0,x,x,6.4,-2.2,x
COc1ccc(C(C)=O)cc1CSCCC(=O)O,-0.4,10.8,0.9,-5.5,0.1,x
COc1cc(CN(C)C(=O)C2CCN(S(=O)(=O)c3cccs3)CC2)ccc1OC(F)F,-2.6,x,x,-7.0,x,x
COc1ccc2c(c1)/C(=C\c1cccc(/C=C3/C(=O)Nc4ccc(OC)cc43)n1)C(=O)N2,36.7*,x,x,-4.2,x,24.2
